Consider 7 molecules from ChEMBL document CHEMBL1152244, “Proteochemometrics analysis of substrate interactions with dengue virus NS3 proteases” (Bioorg Med Chem, 2008).

One assay concerns dengue virus type 3. In words: Activity of dengue virus 3 recombinant NS3 protease expressed in Escherichia coli C41(DE3) by fluorogenic assay. The method, boiled down: (§1)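 NS2B(H)-NS3pro from inclusion bodies, Ni-chelate and gel filtration purified under 8 M urea, refolded by dialysis. Internally quenched Abz–RRRR-XXXX–nY–NH2 peptides, 1–100 µM (12 points), enzyme 150–200 nM, 50 mM Tris–HCl pH 9.0, 20% glycerol, 37 °C. Cleavage read as fluorescence, ex 320/em 420 nm. Initial rates fitted to give Km and kcat, averaged over ≥3 independent measurements.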

A further assay concerns dengue virus type 2. In words: Activity of dengue virus 2 recombinant NS3 protease expressed in Escherichia coli C41(DE3) by fluorogenic assay. Put shortly: as §1
Another assay has as its system dengue virus type 1. In words: Activity of dengue virus 1 recombinant NS3 protease expressed in Escherichia coli C41(DE3) by fluorogenic assay. The method, boiled down: as §1
The subject of the next assay is dengue virus type 4. In words: Activity of dengue virus 4 recombinant NS3 protease expressed in Escherichia coli C41(DE3) by fluorogenic assay. Put shortly:
as §1

The structures appear in SMILES notation. Non-standard residues stand in square brackets, D forms with d. Residues, ends and D or L forms follow the SMILES beside them. Tyr(3-NO2) = N[C@@H](Cc1ccc(O)c([N+](=O)[O-])c1)C(=O)O; 2Abz = Nc1ccccc1C(=O)O

What is called Km is the substrate concentration at which the rate is half of its maximum. The kcat is the maximal rate divided by the concentration of active sites. On to `C[C@@H](O)[C@H](NC(=O)[C@H](CO)NC(=O)c1ccccc1N)C(=O)N1CCC[C@H]1C(=O)N[C@@H](Cc1cnc[nH]1)C(=O)N[C@@H](Cc1ccc(O)c([N+](=O)[O-])c1)C(N)=O` (H-[2Abz]STPH[Tyr(3-NO2)]-NH2), for which the Km in the assay with dengue virus type 3 is 42.2 µM; in the assay on dengue virus type 2, 17.2 µM; in the assay on dengue virus type 1, 18.1 µM; in the assay on dengue virus type 4, 14.8 µM. Further, the kcat amounted to 0.0145 s⁻¹ in the assay on dengue virus type 3, 0.0157 s⁻¹ in the assay with dengue virus type 2, 0.0313 s⁻¹ in the assay with dengue virus type 1 and 0.078 s⁻¹ with dengue virus type 4.

On to `C[C@@H](O)[C@H](NC(=O)CNC(=O)CNC(=O)c1ccccc1N)C(=O)N[C@@H](CC(=O)O)C(=O)N[C@@H](Cc1ccc(O)c([N+](=O)[O-])c1)C(N)=O` (H-[2Abz]GGTD[Tyr(3-NO2)]-NH2), for which the Michaelis constant (Km) in the assay on dengue virus type 3 turned out to be 18.6 µM; in the assay with dengue virus type 2, 12.9 µM; in the assay with dengue virus type 1, 49.7 µM; in the assay on dengue virus type 4 it was 12.2 µM. Besides, the kcat in the assay with dengue virus type 3 came out at 0.0247 s⁻¹; in the assay with dengue virus type 2, 0.00717 s⁻¹; in the assay on dengue virus type 1, 0.0715 s⁻¹; in the assay with dengue virus type 4, 0.0585 s⁻¹.

Regarding `C[C@@H](O)[C@H](NC(=O)CNC(=O)c1ccccc1N)C(=O)NCC(=O)N[C@@H](CC(N)=O)C(=O)N[C@@H](Cc1ccc(O)c([N+](=O)[O-])c1)C(N)=O` (H-[2Abz]GTGN[Tyr(3-NO2)]-NH2), the Km came out at 20.9 µM in the assay with dengue virus type 3, 3.05 µM in the assay with dengue virus type 2, 22.1 µM with dengue virus type 1 and 10.7 µM with dengue virus type 4. The kcat with dengue virus type 3 is 0.0128 s⁻¹; in the assay on dengue virus type 2 it was 0.00483 s⁻¹; in the assay on dengue virus type 1 it was 0.0462 s⁻¹; in the assay with dengue virus type 4, 0.0855 s⁻¹.

In the case of `C[C@H](NC(=O)CNC(=O)c1ccccc1N)C(=O)N[C@H](C(=O)N[C@@H](Cc1cnc[nH]1)C(=O)N[C@@H](Cc1ccc(O)c([N+](=O)[O-])c1)C(N)=O)[C@@H](C)O` (H-[2Abz]GATH[Tyr(3-NO2)]-NH2), the Km in the assay with dengue virus type 3 was found to be 18.9 µM; in the assay with dengue virus type 2, 4.66 µM; in the assay on dengue virus type 1, 17.4 µM; in the assay on dengue virus type 4, 7.79 µM. The kcat was 0.0237 s⁻¹ in the assay on dengue virus type 3, 0.0157 s⁻¹ in the assay on dengue virus type 2, 0.0825 s⁻¹ in the assay with dengue virus type 1 and 0.0782 s⁻¹ in the assay on dengue virus type 4.

Regarding `CC(C)C[C@H](NC(=O)[C@@H]1CCCN1C(=O)[C@H](Cc1c[nH]c2ccccc12)NC(=O)[C@H](CO)NC(=O)c1ccccc1N)C(=O)N[C@@H](Cc1ccc(O)c([N+](=O)[O-])c1)C(N)=O` (H-[2Abz]SWPL[Tyr(3-NO2)]-NH2), the Michaelis constant (Km) with dengue virus type 3 was 12 µM; in the assay on dengue virus type 2, 5.54 µM; in the assay on dengue virus type 1, 12.6 µM; with dengue virus type 4, 7.18 µM. Further, the kcat is 0.0148 s⁻¹ in the assay on dengue virus type 3, 0.0105 s⁻¹ with dengue virus type 2, 0.0323 s⁻¹ with dengue virus type 1 and 0.0668 s⁻¹ in the assay on dengue virus type 4.

With `NC(=O)C[C@H](NC(=O)c1ccccc1N)C(=O)N1CCC[C@H]1C(=O)N[C@@H](CO)C(=O)N[C@@H](Cc1cnc[nH]1)C(=O)N[C@@H](Cc1ccc(O)c([N+](=O)[O-])c1)C(N)=O` (H-[2Abz]NPSH[Tyr(3-NO2)]-NH2), the Km with dengue virus type 3 came to 26.9 µM; in the assay with dengue virus type 2, 5.18 µM; with dengue virus type 1, 13.4 µM; with dengue virus type 4, 21.5 µM. Besides, the kcat was 0.00183 s⁻¹ in the assay with dengue virus type 3, 0.00133 s⁻¹ in the assay with dengue virus type 2, 0.00617 s⁻¹ with dengue virus type 1 and 0.0225 s⁻¹ with dengue virus type 4.

Regarding `NC(=O)[C@H](Cc1ccc(O)c([N+](=O)[O-])c1)NC(=O)[C@H](CC(=O)O)NC(=O)[C@H](CS)NC(=O)[C@H](Cc1cnc[nH]1)NC(=O)[C@H](CO)NC(=O)c1ccccc1N` (H-[2Abz]SHCD[Tyr(3-NO2)]-NH2), the Km amounted to 11.3 µM in the assay on dengue virus type 3, 11.4 µM in the assay on dengue virus type 2, 26.3 µM in the assay on dengue virus type 1 and 9.77 µM with dengue virus type 4. Further, the kcat in the assay with dengue virus type 3 was 0.0285 s⁻¹; in the assay on dengue virus type 2, 0.0123 s⁻¹; in the assay with dengue virus type 1 it was 0.0685 s⁻¹; in the assay on dengue virus type 4, 0.0783 s⁻¹.
